Active and inactive are the calls of the source. The calls are words filed in the database; no cut-off is given here.
Legend:
[1] = target: T1, Dopamine beta-hydroxylase (Bos taurus) (UniProt P15101); assay: Kinact value is determined from a plot of log(percent enzyme activity remaining) vs times; e denotes 'Minimal time dependent inactivation'
T1 sequence (whole entry): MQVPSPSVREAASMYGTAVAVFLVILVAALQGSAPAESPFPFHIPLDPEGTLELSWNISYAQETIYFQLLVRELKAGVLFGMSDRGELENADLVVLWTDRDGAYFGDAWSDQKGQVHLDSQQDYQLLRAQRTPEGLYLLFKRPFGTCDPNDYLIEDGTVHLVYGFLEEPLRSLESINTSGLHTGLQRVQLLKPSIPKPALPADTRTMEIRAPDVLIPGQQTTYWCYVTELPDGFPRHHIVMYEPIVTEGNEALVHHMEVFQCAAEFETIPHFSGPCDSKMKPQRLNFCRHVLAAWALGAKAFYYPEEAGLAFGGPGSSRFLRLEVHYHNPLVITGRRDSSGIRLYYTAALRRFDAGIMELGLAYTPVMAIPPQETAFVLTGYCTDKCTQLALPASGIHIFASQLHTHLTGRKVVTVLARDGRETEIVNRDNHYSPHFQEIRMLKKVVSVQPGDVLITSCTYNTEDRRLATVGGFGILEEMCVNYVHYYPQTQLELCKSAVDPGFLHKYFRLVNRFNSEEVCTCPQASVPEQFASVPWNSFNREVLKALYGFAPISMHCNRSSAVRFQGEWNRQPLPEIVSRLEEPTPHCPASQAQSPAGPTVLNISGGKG
How it was run: (§1)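 Homogeneous bovine DBH (specific activity 30-42 units/mg at pH 5.0) was used in 50 mM sodium acetate at pH 5.0 and ionic strength 0.2, with 1 mg/mL catalase, 10 μM Cu²⁺ and 10 mM ascorbic acid at 37 °C. O₂ was held at 0.24 mM, so kinact values are apparent. kinact(observed) came from log % activity remaining vs time. KI and kinact came from 1/kinact(obs) vs 1/[inhibitor] plots using at least four inhibitor concentrations. Values are mean ± SEM.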

[2] = target: T1, Dopamine beta-hydroxylase (Bos taurus); assay: Kis value for the affinity towards homogenous bovine dopamine beta-hydroxylase (DBH)
How it was run: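 Competitive inhibition constant was measured against tyramine substrate without fumarate, using homogeneous bovine DBH (30-42 units/mg at pH 5.0). Conditions were pH 5.0, ionic strength 0.2, 50 mM sodium acetate, 1 mg/mL catalase, 10 μM Cu²⁺, 10 mM ascorbate and 37 °C. Kis was obtained by kinetic fitting and is reported as mean ± SEM.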

[3] = target: T2, Dopamine beta-hydroxylase (Bos taurus, UniProt P15101); assay: KI value was determined from plots of 1/kinact(observed) vs 1/[inhibitor]; e denotes 'Minimal time dependent inactivation'; how it was run: as §1
T2 sequence (P15101 whole entry): T1 sequence (whole entry)

[4] = target: T1, Dopamine beta-hydroxylase (Bos taurus); assay: Kinact value is determined from a plot of log(percent enzyme activity remaining) vs times; how it was run: as §1
[5] = target: T2, Dopamine beta-hydroxylase; assay: KI value was determined from plots of 1/kinact(observed) vs 1/[inhibitor]; how it was run: as §1
[6] = target: T1, Dopamine beta-hydroxylase (Bos taurus); assay: Kinact value is determined from a plot of log(percent enzyme activity remaining) vs times; Apparent values at pH 5.0, 0.24 mM O2
[7] = target: T2, Dopamine beta-hydroxylase; assay: KI value was determined from plots of 1/kinact(observed) vs 1/[inhibitor]; Apparent values at pH 5.0, 0.24 mM O2

Row | Structure (SMILES) | K inact [1] | Kis [2] | Ki [3] | other results
1 | C#CC(CN)c1ccccc1 (centres undefined) | inactive | 160 µM | Inactive | –
2 | C#CC(CN)c1ccc(O)cc1 (stereo in doubt; (+)3) [listing 1 of 2 here] | – | – | Inactive | –
3 | C#CC(CN)c1ccc(O)cc1 (stereo in doubt; (+)3) [listing 2 of 2 here] | inactive | 7.9 µM | – | –
4 | C#CC(CN)c1ccc(O)cc1 (single isomer, unassigned; (-)) [listing 1 of 2 here] | – | 33.9 µM | – | K inact [4]: 0.184 min⁻¹
5 | C#CC(CN)c1ccc(O)cc1 (stereo in doubt; (+\-)3) [listing 1 of 2 here] | – | 13.6 µM | – | K inact [4]: 0.023 min⁻¹
6 | C#CC(CN)c1ccc(O)cc1 (stereo in doubt; (+\-)3) [listing 2 of 2 here] | – | – | – | Ki [5]: 15.7 µM
7 | C=CC(CN)c1cccc(O)c1 (centres undefined) | inactive | 1270 µM | Inactive | –
8 | C=C(CN)c1ccc(O)cc1 | – | – | – | K inact [6]: 0.81 min⁻¹; Ki [7]: 520 µM
9 | Oc1ccc(CC2CC2)cc1 | – | – | – | Ki [5]: 12000 µM; K inact [4]: 1.8 min⁻¹
10 | C=C(CN)c1cccs1 | – | – | – | K inact [4]: 0.124 min⁻¹
11 | C#CC(CN)c1cccc(O)c1 (centres undefined) | inactive | 190 µM | Inactive | –
12 | C#CC(CN)c1ccc(O)cc1 (single isomer, unassigned; (-)) [listing 2 of 2 here] | – | – | – | Ki [5]: 57 µM
13 | C=CC(CN)c1ccccc1 (centres undefined) | inactive | 670 µM | Inactive | –
14 | C=CC(CN)c1ccc(O)cc1 (centres undefined) | inactive | 82 µM | Inactive | –

— ChEMBL document CHEMBL1124234, “Beta-substituted phenethylamines as high-affinity mechanism-based inhibitors of dopamine beta-hydroxylase” (J Med Chem, 1988)
